Measured values as given in ChEMBL document CHEMBL1153229, “The first synthetic agonists of FFA2: Discovery and SAR of phenylacetamides as allosteric modulators” (Bioorg Med Chem Lett, 2010).
Activity calls are given as the source filed them. The rule behind the calls is not given here.

Legend:
[1] = molecular target: Free fatty acid receptor 1 (Homo sapiens) (UniProt O14842); assay: Agonist activity at FFA1 receptor up to 30 uM; type: functional
[2] = tested on: Rattus norvegicus; assay: Clearance in Sprague-Dawley rat at 0.5 mg/kg, iv; type: ADME, organism-based; parameters: dose 0.5 mg/kg, route intravenous; conditions: in vivo
Procedure, shortened: (§1)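 Male Sprague-Dawley rats dosed 0.5 mg/kg iv.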

[3] = AUC in mouse at 5 mg/kg, po; type: ADME, organism-based; parameters: dose 5 mg/kg, route oral; conditions: plasma
[4] = tested on: 3T3-L1; assay: Inhibition of lipolysis in mouse 3T3L1 cells; type: functional, cell-based
Procedure, shortened: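 Lipolysis measured in 3T3L1 adipocytes across a concentration range of test compound. Sensitivity to pertussis toxin treatment also examined. Means of three experiments.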

[5] = tested on: Mus musculus; assay: Reduction in plasma free fatty acid level in overnight fasted FFA2 knockout C57BL/6 mouse at 20 mg/kg, ip after 15 mins; type: functional, organism-based; parameters: dose 20 mg/kg
Procedure, shortened: (§2)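 Male-unspecified C57BL6 mice, wild type or FFA2 knockout, fasted overnight. Given compound or vehicle (10% dimethyl acetamide, 10% ethanol, 30% propylene glycol, 50% saline) ip at 10 ml/kg. Tail blood sampled before and 15 minutes after injection. Plasma FFA measured by enzymatic kit. Ten animals per group; t test.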

[6] = molecular target: T1, C-X-C chemokine receptor type 3 (Homo sapiens) (UniProt P49682); assay: Agonist activity at CXCR3 up to 30 uM; type: functional
T1 sequence (whole entry): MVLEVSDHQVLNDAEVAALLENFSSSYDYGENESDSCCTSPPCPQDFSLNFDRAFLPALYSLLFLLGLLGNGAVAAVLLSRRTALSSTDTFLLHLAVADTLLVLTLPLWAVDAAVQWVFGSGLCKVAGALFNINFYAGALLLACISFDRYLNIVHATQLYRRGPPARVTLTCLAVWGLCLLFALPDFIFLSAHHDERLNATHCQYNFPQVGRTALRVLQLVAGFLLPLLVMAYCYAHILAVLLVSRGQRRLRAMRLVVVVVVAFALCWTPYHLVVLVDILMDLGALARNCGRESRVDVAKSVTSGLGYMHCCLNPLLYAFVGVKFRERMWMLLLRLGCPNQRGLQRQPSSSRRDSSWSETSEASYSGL

[7] = molecular target: T2, Free fatty acid receptor 2 (Homo sapiens) (UniProt O15552); assay: Agonist activity at human FFA2 receptor expressed in CHO cells assessed as inhibition of forskolin-induced cAMP production relative to acetate; type: functional, cell-based
T2 sequence (whole entry): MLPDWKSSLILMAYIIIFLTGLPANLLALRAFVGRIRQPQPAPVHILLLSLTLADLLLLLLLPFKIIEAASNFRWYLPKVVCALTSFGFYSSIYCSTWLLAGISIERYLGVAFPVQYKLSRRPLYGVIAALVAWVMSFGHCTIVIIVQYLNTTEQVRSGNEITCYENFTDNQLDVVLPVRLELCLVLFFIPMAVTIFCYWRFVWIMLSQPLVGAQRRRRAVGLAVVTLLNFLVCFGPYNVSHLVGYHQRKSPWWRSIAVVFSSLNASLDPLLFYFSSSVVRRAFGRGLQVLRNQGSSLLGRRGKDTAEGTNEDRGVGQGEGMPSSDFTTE
Procedure, shortened: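 Suspended cells, 10,000 per well, in Hank's balanced salt solution with 25 mM HEPES and 0.01% (w/v) BSA. Stimulated with forskolin (5 μM final) plus serially diluted test ligands, room temperature for 30 min. Antibody and lysis reagents then added, followed by overnight dark incubation with detection solution. Luminescence read (RLU). Efficacy expressed relative to acetate. Means of four experiments.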

[8] = Tmax in mouse at 5 mg/kg, po; type: ADME, organism-based; parameters: dose 5 mg/kg, route oral; conditions: in vivo
[9] = tested on: Mus musculus; assay: Reduction in plasma free fatty acid level in overnight fasted wild type C57BL/6 mouse at 20 mg/kg, ip after 15 mins; type: functional, organism-based; parameters: dose 20 mg/kg; procedure, shortened: as §2
[10] = molecular target: T3, Endothelin receptor type B (Homo sapiens) (UniProt P24530); assay: Agonist activity at ETBR up to 30 uM; type: functional
T3 sequence (whole entry): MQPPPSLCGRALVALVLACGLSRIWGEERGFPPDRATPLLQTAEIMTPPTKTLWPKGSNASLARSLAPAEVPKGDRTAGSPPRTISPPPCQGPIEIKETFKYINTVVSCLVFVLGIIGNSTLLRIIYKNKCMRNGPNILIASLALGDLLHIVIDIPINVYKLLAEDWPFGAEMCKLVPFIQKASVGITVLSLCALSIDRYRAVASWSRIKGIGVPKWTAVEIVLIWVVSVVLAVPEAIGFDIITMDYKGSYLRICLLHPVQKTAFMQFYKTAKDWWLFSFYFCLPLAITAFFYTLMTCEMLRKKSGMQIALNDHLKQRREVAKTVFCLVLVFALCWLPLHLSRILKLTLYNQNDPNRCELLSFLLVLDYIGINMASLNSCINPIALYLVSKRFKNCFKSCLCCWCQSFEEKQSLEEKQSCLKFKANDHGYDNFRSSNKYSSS

[11] = Mean residence time in mouse at 5 mg/kg, po; type: ADME, organism-based; parameters: dose 5 mg/kg, route oral; conditions: in vivo
[12] = molecular target: Growth hormone secretagogue receptor type 1 (Homo sapiens) (UniProt Q92847); assay: Agonist activity at GHSR up to 30 uM; type: functional
[13] = Cmax in mouse at 5 mg/kg, po; type: ADME, organism-based; parameters: dose 5 mg/kg, route oral; conditions: in vivo
[14] = Volume of distribution at steady state in Sprague-Dawley rat at 0.5 mg/kg, iv; type: ADME, organism-based; parameters: dose 0.5 mg/kg, route intravenous; conditions: in vivo, read-out: Vdss; procedure, shortened: as §1
[15] = tested on: Rattus norvegicus; assay: AUC in Sprague-Dawley rat at 0.5 mg/kg, iv; type: ADME, organism-based, Plasma; parameters: dose 0.5 mg/kg, route intravenous; conditions: in vivo; procedure, shortened: as §1
[16] = Mean residence time in Sprague-Dawley rat at 0.5 mg/kg, iv; type: ADME, organism-based; parameters: dose 0.5 mg/kg, route intravenous; conditions: in vivo; procedure, shortened: as §1
[17] = tested on: Mus musculus; assay: Reduction in plasma free fatty acid level in overnight fasted wild type C57BL/6 mouse at 3 mg/kg, ip after 15 mins; type: functional, organism-based; parameters: dose 3 mg/kg; procedure, shortened: as §2
[18] = molecular target: T4, Free fatty acid receptor 3 (Homo sapiens) (UniProt O14843); assay: Agonist activity at FFA3 receptor up to 30 uM; type: functional
T4 sequence (whole entry): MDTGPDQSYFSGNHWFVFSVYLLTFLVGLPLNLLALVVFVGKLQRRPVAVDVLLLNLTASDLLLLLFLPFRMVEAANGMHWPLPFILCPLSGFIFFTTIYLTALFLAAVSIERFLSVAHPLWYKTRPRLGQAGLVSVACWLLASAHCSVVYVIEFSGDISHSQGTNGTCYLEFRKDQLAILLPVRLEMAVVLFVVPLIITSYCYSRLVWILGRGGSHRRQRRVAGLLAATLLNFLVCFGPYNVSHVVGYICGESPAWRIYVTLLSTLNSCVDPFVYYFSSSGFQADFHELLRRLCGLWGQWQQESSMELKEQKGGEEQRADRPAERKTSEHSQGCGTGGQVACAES

[19] = molecular target: Hydroxycarboxylic acid receptor 2 (Homo sapiens) (UniProt Q8TDS4); assay: Agonist activity at GPR109A up to 30 uM; type: functional
Hydroxycarboxylic acid receptor 2 (Homo sapiens), sequence (Q8TDS4 whole entry): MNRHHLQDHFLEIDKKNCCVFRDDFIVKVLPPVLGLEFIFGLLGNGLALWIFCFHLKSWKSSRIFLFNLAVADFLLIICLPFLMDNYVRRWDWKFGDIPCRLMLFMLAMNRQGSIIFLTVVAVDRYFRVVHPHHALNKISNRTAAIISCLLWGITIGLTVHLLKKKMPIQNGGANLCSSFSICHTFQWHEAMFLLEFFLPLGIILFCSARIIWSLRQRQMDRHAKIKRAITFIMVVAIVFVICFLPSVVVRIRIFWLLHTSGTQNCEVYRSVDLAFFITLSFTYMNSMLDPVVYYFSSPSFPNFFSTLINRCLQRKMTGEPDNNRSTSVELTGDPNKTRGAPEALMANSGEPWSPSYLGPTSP

Free fatty acid receptor 1 (Homo sapiens), sequence (O14842 whole entry): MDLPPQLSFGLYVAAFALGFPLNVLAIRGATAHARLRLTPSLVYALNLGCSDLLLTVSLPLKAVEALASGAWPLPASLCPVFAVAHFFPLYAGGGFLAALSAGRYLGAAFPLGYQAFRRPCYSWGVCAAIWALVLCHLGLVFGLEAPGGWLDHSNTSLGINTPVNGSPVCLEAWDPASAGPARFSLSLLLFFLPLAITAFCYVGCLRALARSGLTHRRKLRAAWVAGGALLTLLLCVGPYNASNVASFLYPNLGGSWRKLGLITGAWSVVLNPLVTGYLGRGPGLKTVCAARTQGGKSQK
Growth hormone secretagogue receptor type 1 (Homo sapiens), sequence (Q92847 whole entry): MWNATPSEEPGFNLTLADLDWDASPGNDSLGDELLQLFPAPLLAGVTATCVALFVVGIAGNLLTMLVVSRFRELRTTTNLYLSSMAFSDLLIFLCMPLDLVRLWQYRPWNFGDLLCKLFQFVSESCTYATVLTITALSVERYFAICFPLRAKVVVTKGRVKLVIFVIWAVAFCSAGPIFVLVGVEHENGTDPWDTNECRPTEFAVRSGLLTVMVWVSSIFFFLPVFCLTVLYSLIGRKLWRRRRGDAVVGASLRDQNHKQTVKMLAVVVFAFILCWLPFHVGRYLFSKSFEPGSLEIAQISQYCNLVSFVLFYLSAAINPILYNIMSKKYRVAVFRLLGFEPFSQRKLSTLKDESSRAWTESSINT

## CC(C)[C@H](C(=O)Nc1ncc(F)s1)c1ccc(Cl)cc1
[1]
  Activity: inactive
[2]
  CL: 43.3 mL/min/kg
[3]
  AUC: 62000 ng·h/mL
[4]
  inhibition: Dose-dependent effect
[5]
  Activity: Active
[6]
  Activity: inactive
[7]
  Efficacy: 103%
[8]
  Tmax: 19.8 min
[9]
  Activity: Active
[10]
  Activity: inactive
[11]
  MRT: 55.8 min
[12]
  Activity: inactive
[13]
  Cmax: 83 ng/mL
[14]
  Vd: 9.8 L/kg
[15]
  AUC: 194 ng·h/mL
[16]
  MRT: 228 min
[17]
  Activity: Active
[18]
  Activity: inactive
[19]
  Activity: inactive
